Data set [1] deals with elastinolytic activity in brachiocephalic atherosclerotic lesions. The data set is described as follows: Elastinolytic in situ zymography of brachiocephalic artery lesions. Type of data set: biochemical, mouse. The gist of the method:
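Brachiocephalic lesion sections came from apoE-knockout mice fed a high-fat diet for 12 weeks. They were incubated with a fluorescently quenched elastin substrate in incubation buffer alone or with added 100 nmol/L test compound, 20 mmol/L EDTA or 1 μmol/L reference MMP inhibitor. Elastinolytic activity was read as green fluorescence.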

Data set [2] deals with monocyte/macrophage invasion. The data set is described as follows: In vivo subcutaneous sponge monocyte/macrophage invasion assay. On the set-up: species or system C57Bl/6;Sv129 mice. The gist of the method:
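Male C57Bl/6;Sv129 mice carrying multiple subcutaneous sponges were infused by osmotic minipump with test compound (n=7) or PBS (n=7). Sponges were retrieved and either used to isolate monocytes/macrophages or formalin-fixed for histology of proliferation and apoptosis.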

For data set [3], the system named is mouse monocyte-derived macrophages. The data set can be described thus: In vitro proliferation of monocyte-derived macrophages. The conditions noted are these: 100 nmol/L. In kind it is cell-based.
Data set [4] in a line: Body weight and plasma lipids after 4 weeks of infusion. In kind it is in vivo, apoE-knockout mice. As to conditions: 4.6 mg/kg per day for 4 weeks.
Data set [5] can be described thus: Plasma concentration of inhibitor after osmotic minipump infusion. In kind it is in vivo, apoE-knockout mice. The gist of the method:
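ApoE-knockout mice on a high-fat diet (n=6) received test compound at 4.6 mg/kg body weight per day by osmotic minipump. MMP inhibitory activity in plasma was measured with a fluorogenic substrate, and inhibitor concentration was derived from a calibration inhibition curve. Intact compound in plasma extracts was confirmed by micro-HPLC coupled to mass spectrometry.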

Data set [6] has as its system mouse monocyte-derived macrophages. The data set is described as follows: In vitro serum starvation-induced apoptosis of macrophages. Type of data set: cell-based.
Data set [7] deals with rabbit granuloma foam-cell macrophages. The data set is described as follows: In vitro serum starvation-induced apoptosis of foam-cell macrophages. In kind it is cell-based.
The target in a further data set is mouse MMP-12 (Mus musculus, UniProt P34960). The data set can be described thus: Inhibition of mouse MMP-12. Type of data set: biochemical.
The test system of data set [8] is other MMPs.
The target in a further data set is human MMP-12. As to conditions: read-out: Ki against human MMP-12; cited from earlier work.
For data set [9], the system named is mouse smooth muscle cells. The data set is described as follows: FasL-induced apoptosis of smooth muscle cells. Type of data set: cell-based. As to conditions: untreated cells 78±29; unchanged.
Data set [10] concerns apoE-knockout mice atherosclerotic plaques. Type of data set: in vivo, mouse. The gist of the method: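 ApoE-null mice (71% C57BL/6, 29% 129 background), both sexes, fed a high-fat diet for 8 weeks. They then received subcutaneous interscapular osmotic minipumps of test compound at 4.6 mg/kg body weight per day in sterile PBS (n=23) or PBS alone (n=27), with the diet continued 4 weeks. Brachiocephalic artery, proximal aorta, descending aorta and heart were analysed histologically. Apoptosis and calcification were scored by immunohistochemistry; calcification area was normalised to lesion area; mean±SEM.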

The subject of data set [11] is other MMPs. As to conditions: cited from earlier work.
Another data set concerns N-cadherin. The data set can be described thus: N-cadherin Western blotting in macrophages treated with active MMP-12. Type of data set: cell-based. (In general: A western blot detects proteins with antibodies after separation by electrophoresis.)
Setting [12] is: compared with active MMP-12 alone, 100 nmol/L.

What is called Ki is the equilibrium dissociation constant of an inhibitor or competing ligand from its target.

Chain of mouse MMP-12 (P34960 110-473): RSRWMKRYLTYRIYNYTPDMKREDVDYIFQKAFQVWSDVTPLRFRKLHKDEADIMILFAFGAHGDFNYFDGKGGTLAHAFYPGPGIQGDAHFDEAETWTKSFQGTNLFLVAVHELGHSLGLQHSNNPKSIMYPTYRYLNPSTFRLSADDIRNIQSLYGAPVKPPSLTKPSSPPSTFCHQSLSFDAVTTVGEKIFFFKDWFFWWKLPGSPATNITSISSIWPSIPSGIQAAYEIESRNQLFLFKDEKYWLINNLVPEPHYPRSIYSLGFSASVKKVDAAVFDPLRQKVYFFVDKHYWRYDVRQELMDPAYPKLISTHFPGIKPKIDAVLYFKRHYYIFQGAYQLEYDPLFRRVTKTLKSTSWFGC

Consider `CNC(=O)[C@H](Cc1ccccc1)NC(=O)[C@H](CC(C)C)[C@H](CSc1cccs1)C(=O)NO` [BB94, reference compound], for which the “reduction of elastinolytic activity” value in data set [1] (1 μmol/L) amounted to 95±4%.
On to `O=C(O)CN(CCN(CC(=O)O)CC(=O)O)CC(=O)O` [EDTA, reference compound], for which the “reduction of elastinolytic activity” value in [1] (20 mmol/L) is on record as 94±5%.
For `NC(=O)[C@H](CCC(=O)O)NC(=O)[C@H](CCC(=O)O)NC(=O)[C@H](Cc1cc(-c2ccc(-c3cccc(Cl)c3)cc2)no1)CP(=O)(O)c1ccc(Br)cc1` [RXP470.1], the “proliferative rate of sponge macrophages” value in [2] (control 4.0±1.1%) turned out to be 5.6±1.6%. Moreover, the “apoptotic cells in sponges” value in data set [2] (mouse, in vivo) was “no apoptotic cells were detected”. For the same molecule, the “reduction of invasive capacity of monocyte/macrophages” value in data set [2] (vs controls, P<0.01) was 48%. The molecule further displayed a macrophage proliferation in [3] (absence of added active MMP-12, control 36±5%) of 46±13%. Moreover, the macrophage proliferation in data set [3] (presence of added active MMP-12, MMP-12 alone 46±2%) amounted to 39±12%. The tolerability entry in data set [4] was “well tolerated”. This molecule also came in with a body weight in data set [4] (control 35.7±1.2 g) of 36.2 ± 0.9 g. Also, the “form observed in plasma of infused mice (mass spectroscopy fingerprint analysis)” value in [5] is listed as “intact form”. Also, in data set [6] (setting [12]), the inhibition of apoptosis turned out to be 91%. Moreover, in data set [6] (no added MMP-12), the “apoptotic rate relative to control cells” value is on record as “significantly reduced”. The same molecule showed an inhibition of apoptosis in [7] (setting [12]) of 91%. Further, the “apoptotic rate relative to control cells” value in data set [7] (no added MMP-12) is given as “significantly reduced”. The molecule also returned a Ki at mouse MMP-12 of 4 nM. For the same molecule, the “in vitro selectivity for MMP-12 over other MMPs” value in the data set on other MMPs [8] was “greater than 100 fold”. The Ki at human MMP-12 was 0.2 nM. Also, the “reduction of elastinolytic activity” value in data set [1] (100 nmol/L, P<0.05) worked out at 74%. Also, in data set [1] (100 nmol/L, incubation buffer alone 4.1±0.5%), the “elastinolytic activity, fluorescence of total plaque area” value is recorded as 1.1±0.3%. Further, in [9], the “rate of FasL-induced apoptosis” value is recorded as 70±29 ×10^4 ALU. Moreover, the “reduction of atherosclerotic plaque cross-sectional area” value in data set [10] (at 4 different vascular sites, male and female mice, Western diet) is given as “approximately 50%”. For the same molecule, in data set [10] (baseline 15.3±3.0%), the “frequency of intraplaque macrophage apoptosis” value was determined as 18.1±5.8%. In data set [10] (brachiocephalic artery plaques), the “reduction in apoptotic frequency, cleaved PARP-1 immunohistochemistry” value worked out at 57% and the “reduction in apoptotic frequency, pyknotic/fragmented nuclei” value turned out to be 43%. In addition, the “reduction of the number of ISEL-positive macrophages” value in [10] (brachiocephalic artery plaques, P<0.05) was determined as 42%. In addition, in data set [10] (brachiocephalic artery, P<0.05), the “increase of smooth muscle cell:macrophage ratio” value stood at 33%. In addition, the “smooth muscle cells as a proportion of all plaque cells” value in [10] (brachiocephalic artery, control 31±3%, P<0.05) is on record as 41±3%. Moreover, in [10] (brachiocephalic artery, control 42±1%, P<0.01), the “percentage of macrophages of plaque cells” value stood at 36±2%. Besides, in data set [10] (control 5.9±2.2%), the “area of calcification normalized to lesion area” value is 0.8±0.6%. Also, the “percentage of proliferating macrophages in brachiocephalic plaques, Ki67” value in [10] (control 14.8±3.1%) is reported as 13.6±2.2%. The “necrotic core size, percentage of total plaque area” value in data set [10] (control 24±2%) is given as 13±3%. Also, the “number of lesions showing elastin fragmentation” value in [10] (control 37%, P<0.05) is given as 8%. Further, the “increase in collagen content of lesions” value in [10] (did not reach statistical significance) is 26%. In [10] (no inhibitor 8.7±1.0, baseline 10.2±1.5), the minimum cap thickness is listed as 16.4±2.2 μm. Also, the “lesion size, brachiocephalic artery” value in data set [10] (treated mice, at commencement of drug administration 147±32) is recorded as 153±31 ×10^3 μm^2. The “total elastin content of plaques” value in [10] (vs control) was “no difference”. Besides, in data set [10] (vs control mice), the “endothelial coverage over plaques” value is on record as “no differences”; the “expression of vascular cell adhesion molecule-1 and MCP-1 and -2” value was “no difference”. For the same molecule, in data set [10] (vs controls), the “reduction in the number of mice with any detectable atherosclerotic lesion, thoracic aorta” value came out at 70% and the “reduction in the number of plaques containing buried fibrous layers” value is 65%. The “reduction of plaque cross-sectional area, brachiocephalic artery” value in data set [10] (vs controls after 12 weeks of high-fat feeding, P<0.05) worked out at 44%. Also, the “decrease in the area of calcification normalized to lesion area” value in data set [10] (vs controls, P<0.01) worked out at 86%. In data set [10] (vs controls, P<0.05), the “reduction in lesion necrotic core size” value was found to be 46%; the “reduction in plaque area, aortic sinus” value came to 37%; the “reduction in plaque area, proximal aorta” value is 61%; the “reduction in plaque size, thoracic aorta” value worked out at 88%. In [10] (vs controls, P<0.05), the “reduction in the incidence of calcification in lesions” value is given as 72%. Moreover, in the data set with other MMPs [11], the “less potent against other MMPs than against human MMP-12” value was 2 to 4 orders of magnitude. For the same molecule, in the data set with N-cadherin (coincubation with active MMP-12), the “effect on reduction of full-length N-cadherin expression by active MMP-12” value was “reversed”. The “formation of the cleaved fragment of N-cadherin” value with N-cadherin (in the presence of active MMP-12) was “negated”.

(Values after paper PMC3041652 (Arteriosclerosis, thrombosis, and vascular biology, 2011).)
